From article PMC10234622 (Matrix biology : journal of the International Society for …, 2022)

Tests used:
[1] = target: FITC-labeled ASPN peptide (FITC-ε-Ahx-Asporin) (mouse); assay: MST
[2] = system: Aspn in 3T3 embryonic fibroblasts; assay: Aspn expression and release in 3T3 embryonic fibroblasts, western blot; format: cell-based; conditions: TGFβ1 5 ng/ml, 24 h; n = 4
Method in brief: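 3T3 fibroblasts were grown in DMEM (10 mM glucose, 10% FBS, pH 7.4) and given vehicle or TGFβ1 5 ng/ml for 24 h. Intracellular Aspn came from cell lysates and extracellular Aspn from the collected media. Equal protein (Bradford) was run on 4–12% Bis-Tris gels and transferred to nitrocellulose. Blots were blocked in 5% milk 45 min, probed with anti-ASPN 1:1000 overnight at 4 °C, then peroxidase secondary 2 h RT; n = 4.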

[3] = system: Aspn in differentiated H9c2 cardiomyocytes; assay: Aspn expression and release in H9c2 cardiomyocytes; format: cell-based; conditions: TGFβ1 stimulation of cardiomyocytes
[4] = system: differentiated H9c2 cardiomyocytes; assay: MitoSOX staining, ROS after hypoxia-reoxygenation; format: cell-based; conditions: rASPN
Method in brief: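 H9c2 cells were differentiated for 5 days in DMEM with 1% FBS and 1 nM retinoic acid. They were given vehicle or rASPN, then simulated hypoxia-reoxygenation; control cells stayed under normal culture. Cells were stained with MitoSOX red and imaged by fluorescence microscopy. Intensity was expressed relative to control; mean with SD, one-way ANOVA with Tukey's test.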

[5] = system: differentiated H9c2 cardiomyocytes; assay: LDH release after hypoxia/reoxygenation; format: cell-based; conditions: rASPN 1 nM for 24 hrs prior to hypoxia (2 hrs) and reoxygenation (2 hrs); n = 4
[6] = system: differentiated H9c2 cardiomyocytes; assay: TUNEL staining after hypoxia/reoxygenation; format: cell-based; conditions: rASPN treatment; hypoxia-reoxygenation
Method in brief: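 H9c2 cells were differentiated for 5 days (1% FBS, 1 nM retinoic acid) and given vehicle or rASPN 1 nM for 24 h. Hypoxia 2 h and reoxygenation 2 h followed. Cells were fixed in 2% PFA 15 min RT, permeabilized with 0.1% Triton X-100, TUNEL-labelled with fluorescein and counterstained with DAPI. TUNEL-positive nuclei were counted over many fields of 10–15 cells and expressed as a ratio to DAPI-stained cells; mean with SD.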

[7] = system: H9c2 cardiomyocytes; assay: Seahorse respirometry on differentiated H9c2 cardiomyocytes; format: cell-based; conditions: rASPN 1 nM for 24 hrs, vs vehicle, n = 3
Method in brief: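 H9c2 cells were seeded at 15,000/well and differentiated for 5 days, then given vehicle or rASPN 1 nM for 24 h. Medium was switched to XF base with glucose, pyruvate and glutamine, and cells equilibrated 45 min at 37 °C without CO₂. OCR was recorded at several time points, basally and after sequential oligomycin, FCCP and antimycin A/rotenone. Parameters were calculated from traces; mean with SD, n = 3, unpaired t-test.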

## recombinant mouse TGFβ-1 protein (from UniProt P04202 279-390) (ligand)
[1]
  Kd: 15 nM

## TGFβ1: Transforming growth factor β1
[2]
  expression of Aspn (intracellular): increased expression
  release of Aspn into extracellular media: increased release of Aspn
[3]
  Aspn induction or release in extracellular media: no significant induction or any release in extracellular media

B1: rASPN: Recombinant asporin protein (protein, UniProt Q9BXN1 33-380, looked up)
Asporin: DMEDTDDDDDDDDDDDDDDEDNSLFPTREPRSHFFPFDLFPMCPFGCQCYSRVVHCSDLGLTSVPTNIPFDTRMLDLQNNKIKEIKENDFKGLTSLYGLILNNNKLTKIHPKAFLTTKKLRRLYLSHNQLSEIPLNLPKSLAELRIHENKVKKIQKDTFKGMNALHVLEMSANPLDNNGIEPGAFEGVTVFHIRIAEAKLTSVPKGLPPTLLELHLDYNKISTVELEDFKRYKELQRLGLGNNKITDIENGSLANIPRVREIHLENNKLKKIPSGLPELKYLQIIFLHSNSIARVGVNDFCPTVPKMKKSLYSAISLFNNPVKYWEMQPATFRCVLSRMSVQLGNFGM
[4]
  ROS production (MitoSOX): significantly reduced
[5]
  cell death (LDH release): reduced cell death
[6]
  percent TUNEL positive cells: reduced percent TUNEL positive cells
[7]; FCCP as uncoupler
  maximal respiration: significant increase
  spare respiratory capacity: significant increase
[7]
  ATP production: increased basal OCR and ATP production
  basal OCR: increased basal OCR
  non-mitochondrial OCR: reducing
